“Also recorded” adds a separate entry of the source. Read-outs that look alike come from different tables or passages of the source.

The values that follow come from paper PMC2884008 (Chemistry & biology, 2010).

The target in one data set is T1, p300 HAT (Homo sapiens, UniProt Q09472, DEL1529-1560/M1652G).
T1 sequence (Q09472 with tags, fused parts or gaps DEL1529-1560/M1652G limits assumed): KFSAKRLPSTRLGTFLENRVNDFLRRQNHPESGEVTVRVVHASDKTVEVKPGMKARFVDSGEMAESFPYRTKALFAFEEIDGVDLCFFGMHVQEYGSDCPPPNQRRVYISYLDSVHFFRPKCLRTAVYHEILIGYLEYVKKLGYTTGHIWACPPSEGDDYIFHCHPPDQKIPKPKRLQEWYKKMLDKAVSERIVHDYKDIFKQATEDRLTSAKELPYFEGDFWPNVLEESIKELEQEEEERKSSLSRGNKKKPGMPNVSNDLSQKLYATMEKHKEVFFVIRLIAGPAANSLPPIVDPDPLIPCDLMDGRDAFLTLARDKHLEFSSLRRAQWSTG
In words: direct radioactive 14C-acetyl-CoA transfer p300 HAT assay. It is filed as biochemical. The conditions noted are these: for p300 HAT inhibition, in words: analogs compared with C646.

Data set [1] addresses PCAF histone acetyltransferase (Homo sapiens, UniProt Q92831). In words: coupled spectrophotometric PCAF assay. It is filed as biochemical. The conditions noted are these: compound at 10 μM.
The subject of a further data set is p300 HAT mutant Y1467F. In words: C646 inhibition of p300 HAT mutant Y1467F. It is filed as biochemical. The conditions noted are these: Ki = IC50/(S/Km+1).
Data set [2] deals with GCN5 histone acetyltransferase (Saccharomyces cerevisiae, UniProt Q03330). As to the kind of experiment: direct radioactive HAT assay with yeast GCN5. It is filed as biochemical. The conditions noted are these: compound at 10 μM. In outline: (§1)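 Enzyme: Rtt109/Vps75 70 ng, yGcn5 15 ng, SAS 300 ng, hMOZ 1 μg. After 10 min at 30°C, reactions were started with 20 μM 12C/14C-AcCoA (1:1) and run 2–4 min. Product was resolved by Tris-Tricine SDS-PAGE and quantified by autoradiography. Duplicates.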
Sequence of GCN5 histone acetyltransferase (Q03330 whole entry): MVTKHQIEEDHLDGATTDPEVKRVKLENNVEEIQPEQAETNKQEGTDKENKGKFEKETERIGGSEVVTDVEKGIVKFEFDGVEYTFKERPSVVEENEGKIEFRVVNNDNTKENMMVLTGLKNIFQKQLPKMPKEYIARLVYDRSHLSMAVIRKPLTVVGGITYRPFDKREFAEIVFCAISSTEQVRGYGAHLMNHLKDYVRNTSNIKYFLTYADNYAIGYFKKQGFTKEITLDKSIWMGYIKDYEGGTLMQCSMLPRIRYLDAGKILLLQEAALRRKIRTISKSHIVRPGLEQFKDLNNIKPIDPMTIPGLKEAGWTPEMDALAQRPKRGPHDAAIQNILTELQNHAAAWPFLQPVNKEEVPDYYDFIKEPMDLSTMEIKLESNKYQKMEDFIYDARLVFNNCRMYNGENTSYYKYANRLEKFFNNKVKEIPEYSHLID

In a further data set the test system is WM35. In words: cell cycle analysis by propidium iodide FACS, WM35. It is filed as cell-based, human. The conditions noted are these: 20 μM, 24 h. In outline:
(§2)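 Cells were exposed to 20 μM test compound or DMSO for 24 h. More than 10^6 cells were fixed in 70% ethanol at 4°C for ≥2 h, rehydrated in PBS and stained 20 min at 37°C with PI in 0.1% Triton X-100/PBS containing RNase A. DNA content was read by flow cytometry, and the S-phase fraction was taken as the read-out.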

A short description of data set [3]: thiol adduct formation by NMR and chromatography. It is filed as physicochemical. The conditions noted are these: buffer conditions of the enzyme assay.
A further data set deals with melanoma line WM35. In words: 3H-thymidine incorporation in WM35. It is filed as cell-based, human. The conditions noted are these: C646 10 μM or Lys-CoA-Tat 25 μM, 24 h. In a few lines: (§3)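 Melanoma lines were grown in DMEM and NSCLC lines in RPMI 1640, both with 10% FBS, pen-strep and L-glutamine. About 5000 cells/well at ~60% sub-confluence were attached at 37°C, then exposed 24 h with DMSO at 0.2% in every condition. 3H-thymidine was added at 10 μCi/ml final for 5 h; cells were harvested onto filters and counted. Triplicates; counts normalized to pre-treatment counts.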

In data set [4] the test system is C3H 10T1/2 mouse fibroblasts. In words: histone acetylation in mouse cells, western blots of SDS and acid-urea gels. It is filed as cell-based. In outline:
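C3H 10T1/2 fibroblasts were grown in DMEM/10% FCS at 37°C, 6% CO2, then made quiescent in 0.5% FCS for 18–20 h. TSA at 33 nM was added for the final 30 min where used. Histones were acid-extracted, run on SDS and acid-urea gels and western blotted.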

For another data set, the system named is p300 HAT mutant T1411A. As to the kind of experiment: C646 inhibition of p300 HAT mutant T1411A. It is filed as biochemical. The conditions noted are these: Ki = IC50/(S/Km+1).
Data set [5] deals with Rtt109 histone acetyltransferase (Saccharomyces cerevisiae, UniProt Q07794). As to the kind of experiment: direct radioactive HAT assay with Rtt109/Vps75 complex. The conditions noted are these: compound at 10 μM. It is filed as biochemical. In a few lines: as §1
Sequence of Rtt109 histone acetyltransferase (Q07794 whole entry): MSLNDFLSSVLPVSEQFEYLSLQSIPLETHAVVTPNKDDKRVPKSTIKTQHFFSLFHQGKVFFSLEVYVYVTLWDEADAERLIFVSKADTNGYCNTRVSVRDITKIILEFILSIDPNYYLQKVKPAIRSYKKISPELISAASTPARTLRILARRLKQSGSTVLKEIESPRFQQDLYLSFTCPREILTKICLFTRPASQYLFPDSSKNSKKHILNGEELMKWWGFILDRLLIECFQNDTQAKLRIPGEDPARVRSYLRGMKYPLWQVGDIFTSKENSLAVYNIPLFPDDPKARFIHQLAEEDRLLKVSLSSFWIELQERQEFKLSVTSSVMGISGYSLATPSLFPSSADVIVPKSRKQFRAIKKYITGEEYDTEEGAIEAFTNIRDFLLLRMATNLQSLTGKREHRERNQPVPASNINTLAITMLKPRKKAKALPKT
Sequence of Rtt109 histone acetyltransferase (P53853 whole entry partner): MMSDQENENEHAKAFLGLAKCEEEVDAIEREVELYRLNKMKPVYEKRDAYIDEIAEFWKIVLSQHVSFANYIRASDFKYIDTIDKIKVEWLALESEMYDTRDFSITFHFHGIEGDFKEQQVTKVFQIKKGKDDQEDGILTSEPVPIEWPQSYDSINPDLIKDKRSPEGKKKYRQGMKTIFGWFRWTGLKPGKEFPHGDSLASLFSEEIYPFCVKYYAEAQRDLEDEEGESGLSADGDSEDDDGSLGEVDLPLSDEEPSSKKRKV
For the next data set, the system named is lung cancer line H23. As to the kind of experiment: 3H-thymidine incorporation in H23. It is filed as cell-based, human. The conditions noted are these: C646 10 μM or Lys-CoA-Tat 25 μM, 24 h. In outline: as §3
For data set [6], the target named is serotonin N-acetyltransferase (Ovis aries, UniProt Q29495). As to the kind of experiment: coupled spectrophotometric AANAT assay. It is filed as biochemical. The conditions noted are these: compound at 10 μM.
Sequence of serotonin N-acetyltransferase (Q29495 whole entry): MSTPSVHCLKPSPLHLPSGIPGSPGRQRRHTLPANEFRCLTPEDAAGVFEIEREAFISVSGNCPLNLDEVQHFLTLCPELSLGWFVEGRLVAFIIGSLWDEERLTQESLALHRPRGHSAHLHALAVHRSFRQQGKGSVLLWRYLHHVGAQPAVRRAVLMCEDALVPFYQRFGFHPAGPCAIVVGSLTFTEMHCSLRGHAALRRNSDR
In another data set the test system is p300 HAT mutant R1410A. As to the kind of experiment: C646 inhibition of p300 HAT mutant R1410A. The conditions noted are these: Ki = IC50/(S/Km+1). It is filed as biochemical.
Data set [7] concerns the target Sas histone acetyltransferase (Saccharomyces cerevisiae, UniProt P40963). In words: direct radioactive HAT assay with SAS complex. It is filed as biochemical. The conditions noted are these: compound at 10 μM. In outline:
as §1

Data set [8] concerns immortalized murine fibroblast cell line, NIH3T3. In words: 3H-thymidine incorporation in NIH3T3. The conditions noted are these: 20 μM. It is filed as cell-based. Background: Incorporation of labelled thymidine or its analogues reports DNA synthesis.
The next data set relates to melanoma line WM983A. As to the kind of experiment: 3H-thymidine incorporation in WM983A. It is filed as cell-based, human. The conditions noted are these: 24 h. In outline: as §3
Data set [9] deals with MOZ histone acetyltransferase (Homo sapiens, UniProt Q92794). As to the kind of experiment: direct radioactive HAT assay with hMOZ. It is filed as biochemical. The conditions noted are these: compound at 10 μM. In a few lines: as §1
Sequence of MOZ histone acetyltransferase (Q92794 497-780 limits assumed): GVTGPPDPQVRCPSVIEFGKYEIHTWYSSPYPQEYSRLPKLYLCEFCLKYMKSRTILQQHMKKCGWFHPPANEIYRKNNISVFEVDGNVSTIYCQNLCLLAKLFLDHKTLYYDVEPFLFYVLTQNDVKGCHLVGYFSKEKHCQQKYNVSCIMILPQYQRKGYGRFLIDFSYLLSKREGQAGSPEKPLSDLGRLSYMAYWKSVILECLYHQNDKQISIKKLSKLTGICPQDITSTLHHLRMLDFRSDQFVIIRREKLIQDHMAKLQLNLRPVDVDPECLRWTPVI
Data set [10] deals with three melanoma and three non-small cell lung cancer lines. As to the kind of experiment: 3H-thymidine incorporation in cancer cell line panel. It is filed as cell-based, human. The conditions noted are these: 24 h. In a few lines: as §3
The next data set relates to WM983A. In words: cell cycle analysis by propidium iodide FACS, WM983A. It is filed as cell-based, human. The conditions noted are these: 20 μM, 24 h. In outline: as §2
The test system of a further data set is WM983A cells. As to the kind of experiment: global histone H3 acetylation in WM983A cells by western blotting. It is filed as cell-based, human. The conditions noted are these: 6 h, increasing concentrations. A general note: In western blotting, separated proteins are transferred to a membrane and probed.
Another data set concerns p300 HAT mutant W1466F. In words: C646 inhibition of p300 HAT mutant W1466F. The conditions noted are these: Ki = IC50/(S/Km+1). It is filed as biochemical.
The target of data set [11] is p300/CBP HAT. The conditions noted are these: read-out: Ki for p300/CBP HAT, cited from earlier work.
For data set [12], the system named is p300/CBP HAT. As to the kind of experiment: p300 HAT inhibition, literature values. It is filed as biochemical. The conditions noted are these: Ki compared with C646.

Sequence of PCAF histone acetyltransferase (Q92831 493-658 limits assumed): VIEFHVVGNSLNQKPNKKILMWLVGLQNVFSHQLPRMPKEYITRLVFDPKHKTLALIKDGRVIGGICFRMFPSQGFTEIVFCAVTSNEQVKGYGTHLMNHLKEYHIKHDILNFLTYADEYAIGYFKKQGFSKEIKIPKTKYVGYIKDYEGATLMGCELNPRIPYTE
Sequence of Sas histone acetyltransferase (P40963 whole entry): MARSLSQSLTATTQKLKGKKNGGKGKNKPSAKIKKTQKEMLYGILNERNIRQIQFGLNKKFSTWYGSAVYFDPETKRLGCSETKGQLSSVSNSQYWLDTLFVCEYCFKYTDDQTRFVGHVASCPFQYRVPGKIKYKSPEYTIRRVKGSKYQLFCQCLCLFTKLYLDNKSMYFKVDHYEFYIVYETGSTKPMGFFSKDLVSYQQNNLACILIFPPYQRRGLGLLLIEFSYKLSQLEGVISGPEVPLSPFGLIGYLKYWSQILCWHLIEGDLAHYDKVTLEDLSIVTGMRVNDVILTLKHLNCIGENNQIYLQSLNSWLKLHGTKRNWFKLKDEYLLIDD
Sequence of Sas histone acetyltransferase (Q04003 whole entry partner): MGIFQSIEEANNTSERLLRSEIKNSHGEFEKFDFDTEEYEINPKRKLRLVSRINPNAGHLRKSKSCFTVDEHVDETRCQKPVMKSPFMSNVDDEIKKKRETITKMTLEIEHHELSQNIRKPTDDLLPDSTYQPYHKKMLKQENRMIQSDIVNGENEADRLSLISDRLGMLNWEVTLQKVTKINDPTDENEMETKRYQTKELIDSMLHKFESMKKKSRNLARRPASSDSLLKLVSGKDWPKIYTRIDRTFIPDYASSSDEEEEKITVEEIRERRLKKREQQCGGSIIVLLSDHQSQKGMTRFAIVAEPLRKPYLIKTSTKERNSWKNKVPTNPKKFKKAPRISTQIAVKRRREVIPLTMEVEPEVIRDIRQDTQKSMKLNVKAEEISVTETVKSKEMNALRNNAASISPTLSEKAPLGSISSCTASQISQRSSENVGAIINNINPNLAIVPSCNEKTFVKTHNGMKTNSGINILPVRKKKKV
Sequence of Sas histone acetyltransferase (Q99314 whole entry partner): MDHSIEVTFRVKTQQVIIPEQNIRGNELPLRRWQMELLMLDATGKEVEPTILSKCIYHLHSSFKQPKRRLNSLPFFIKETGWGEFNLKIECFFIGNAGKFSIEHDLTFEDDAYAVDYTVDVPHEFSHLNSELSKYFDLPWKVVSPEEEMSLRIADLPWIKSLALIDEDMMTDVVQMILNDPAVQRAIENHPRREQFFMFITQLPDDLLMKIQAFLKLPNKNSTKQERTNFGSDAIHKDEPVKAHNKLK

On to `CC1=NN(c2ccc(C(N)=O)cc2)C(=O)C1=Cc1ccc(-c2cc(C)c(C)cc2[N+](=O)[O-])o1` [Compound 6a], for which, at p300 HAT, the “p300 HAT inhibition, in words” value is reported as “well tolerated”.

As to `CC1=NN(c2cccc(C(=O)O)c2)C(=O)C1=Cc1ccc(-c2cc(C)c(C)cc2[N+](=O)[O-])o1` [Compound 6e], the “p300 HAT inhibition, in words” value at p300 HAT was “well tolerated”.

For `CC1=NN(c2ccc(S(=O)(=O)O)cc2)C(=O)C1=Cc1ccc(-c2cc(C)c(C)cc2[N+](=O)[O-])o1` [Compound 6f], the “p300 HAT inhibition, in words” value at p300 HAT was “well tolerated”.

As to `CC1=NN(c2ccc(S(N)(=O)=O)cc2)C(=O)C1=Cc1ccc(-c2cc(C)c(C)cc2[N+](=O)[O-])o1` [Compound 6g], the “p300 HAT inhibition, in words” value on p300 HAT is “well tolerated”.

In the case of `COC(=O)c1ccc(N2N=C(C)C(=Cc3ccc(-c4cc(C)c(C)cc4[N+](=O)[O-])o3)C2=O)cc1` [Compound 6h], on p300 HAT (relative IC50 referenced to C646), the “weakening of p300 inhibitory potency compared with C646” value was greater than 15 fold.

Regarding `COC(=O)c1cccc(N2N=C(C)C(=Cc3ccc(-c4cc(C)c(C)cc4[N+](=O)[O-])o3)C2=O)c1` [Compound 6i], at p300 HAT, the “p300 HAT inhibition, in words” value is recorded as “well tolerated”.

With `CC1=NN(c2ccc(C(=O)O)cc2)C(=O)C1=Cc1ccc(-c2cc(C)c(C)cc2CO)o1` [Compound 6l], the “p300 HAT inhibition, in words” value at p300 HAT is “substantial reduction in potency”.

On to `CC1=NN(c2ccc(C(=O)O)cc2)C(=O)/C1=C\c1ccc(-c2cc(C)c(C)cc2[N+](=O)[O-])o1` [Compound C646], for which, in [1], the “inhibition of PCAF” value is “less than 10%”. Moreover, the “increase of apparent Ki versus wild type p300” value with p300 HAT mutant Y1467F is listed as “at least 2 fold”; in the data set with p300 HAT mutant T1411A it was “at least 2 fold”; in the data set with p300 HAT mutant R1410A, “at least 2 fold”; in the data set on p300 HAT mutant W1466F, 7 fold. Further, in data set [2], the “inhibition of GCN5” value is on record as “less than 10%”. Besides, the cell cycle effect entry with WM35 and in the data set with WM983A was “G1-S cell cycle arrest; also recorded: decrease in %S phase” each time. Further, in data set [3], the “thiol adduct formation with DTT or beta-mercaptoethanol” value is on record as “no evidence of reaction”. Moreover, the 3H-thymidine incorporation result in the data set on melanoma line WM35 is recorded as “quite susceptible”; in the data set with lung cancer line H23, “quite susceptible”; in [10] (C646 10 μM), “capable of reducing; also recorded: Two out of three non-small cell lung adenocarcinoma cell lines demonstrate significant growth inhibition”. Further, the “basal acetylation levels of H3 and H4” value in data set [4] (25 μM, 1-3 h, H3K9ac, H4K12ac) was “slightly diminished; also recorded: reduces histone H3 and H4 acetylation levels”. Besides, the “TSA-inducible acetylation of H3 and H4” value in data set [4] (25 μM, 1-3 h before TSA (33 nM, final 30 min)) is reported as “virtually completely inhibits; also recorded: abrogates TSA-induced acetylation”. Also, the “inhibition of Rtt109” value in [5] was “less than 10%”. Further, in data set [6], the “inhibition of serotonin N-acetyltransferase” value was “less than 10%”. For the same molecule, in [7], the “inhibition of Sas” value is “less than 10%”. Moreover, in data set [8], the “3H-thymidine incorporation / cell proliferation” value is on record as “not inhibited; also recorded: does not have a significant inhibitory effect”. Besides, in the data set on melanoma line WM983A (read-out: IC50 for 3H-thymidine incorporation), the IC50 lay within 10 to 20 µM. The “cell proliferation via 3H-thymidine incorporation” value in the data set on melanoma line WM983A (up to 20 μM) is “inhibits WM983A melanoma cell proliferation”. In addition, in data set [9], the “inhibition of MOZ” value was “less than 10%”. For the same molecule, the “global histone H3 acetylation” value with WM983A cells is “dose-dependent reduction; also recorded: blocks H3 acetylation”.

As to `COc1ccc(C(=O)C2=C3OC(C)(C)[C@@H](CC=C(C)C)C[C@@]34C[C@@H](CC=C(C)C)C(C)(C)[C@@](CC=C(C)C)(C2=O)C4=O)cc1O` [LTK14], at p300/CBP HAT [11] (ref Mantelingu et al., 2007, Arif et al., 2009), the Ki is 5.1 µM. Further, in the data set with p300/CBP HAT [12], the “fold weaker than C646” value is “about 12 fold”.

For `CC(=O)N[C@@H](CCCCNC(=O)CSCCNC(=O)CCNC(=O)[C@H](O)C(C)(C)COP(=O)(O)OP(=O)(O)OC[C@H]1O[C@@H](n2cnc3c(N)ncnc32)[C@H](O)[C@@H]1OP(=O)(O)O)C(N)=O` [Lys-CoA], the Ki at p300/CBP HAT [11] (ref Lau et al., 2000) was 0.02 µM. Besides, the “fold more potent than C646” value in the data set with p300/CBP HAT [12] stood at 20 fold.

`CC(/C=C/C(=O)NO)=C\[C@@H](C)C(=O)c1ccc(N(C)C)cc1` [TSA, trichostatin A, reference compound]: the “H3 and H4 acetylation after HDAC inhibitor” value in data set [4] (TSA 33 nM, 30 min) is “increased H3 and H4 acetylation”.

Regarding “Ac-Asp-Asp-Asp-Asp-Tat [Ac-DDDD-Tat, reference compound]”, at p300 HAT, the “p300 HAT inhibition, in words” value is “lack p300 inhibitory properties”. Also, the “3H-thymidine incorporation, control compounds” value in data set [10] is “no effects”.
